# Reference: ChEMBL document CHEMBL4706596, “Synthesis, biological evaluation, in silico modeling and crystallization of novel small monocationic molecules with potent antiproliferative activity by dual mechanism” (Eur J Med Chem, 2020)
# Tests used:
# [1] = tested on: HeLa; experiment: Induction of mitochondrial membrane potential loss in human HeLa cells by JC1 staining based flow cytometry analysis; conditions: dose 2.5-5 µM
# [2] = Inhibition of [methyl-14C]choline uptake in human HT-29 cells at 10 uM incubated for 10 mins followed by removal of medium containing compound and subsequent addition of [methyl-14C]choline measured after 5 mins relative to control; assay type: functional; conditions: HT-29, 10 min
# Procedure, shortened: (§1)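 Cells at 200,000/well were incubated for 10 min at 37 °C in medium with or without CKα1 inhibitor. The medium was then removed and cells were exposed to [methyl-¹⁴C]choline (31 Ci/mol) for 5 min at 37 °C. Uptake was stopped by aspiration and two ice-cold PBS washes containing choline. Inhibition is expressed as % of untreated control.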
# [3] = tested on: HT-29; experiment: Induction of cell cycle arrest in human HT-29 cells assessed as accumulation at S phase at 1 uM incubated for 24 hrs by PI staining based flowcytometry analysis (reference value: 27.40 %); assay type: functional
# [4] = tested on: HeLa; experiment: Induction of apoptosis in human HeLa cells measured for 48 hrs by annexin V-FITC and PI staining based flowcytometry analysis; assay type: functional, cell-based; conditions: dose 2.5-5 µM
# Procedure, shortened: (§2)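 Treated cells were collected at different times, dual-stained with annexin V-FITC (phosphatidylserine exposure) and propidium iodide (DNA), and analysed by bi-parametric flow cytometry.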
# [5] = tested on: HeLa; experiment: Induction of cell cycle arrest in human HeLa cells assessed as accumulation at S phase at 2.5 uM incubated for 24 hrs by PI staining based flowcytometry analysis (reference value: 32.30 %); assay type: functional
# [6] = molecular target: T1, Choline kinase alpha (Homo sapiens, UniProt P35790); experiment: Binding affinity to human CKalpha1 assessed as dissociation constant by spectroflurometry
# Procedure, shortened: (§3)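 Purified human CK (cloned as reported earlier) at 1 µM was titrated with compound in 25 mM Tris, 150 mM NaCl, pH 7.5 at 25 °C. Compound ranges were 0.1–10 µM for CKα1 and 0.5–200 µM for CKβ. Tryptophan quenching was read with excitation at 280 nm, emission 300–400 nm and 5 nm slits. DMSO-matched controls were run, and Kd was fitted to a single-site model. Results are given as mean ± SD.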
# Target sequence in this assay (P35790 whole entry): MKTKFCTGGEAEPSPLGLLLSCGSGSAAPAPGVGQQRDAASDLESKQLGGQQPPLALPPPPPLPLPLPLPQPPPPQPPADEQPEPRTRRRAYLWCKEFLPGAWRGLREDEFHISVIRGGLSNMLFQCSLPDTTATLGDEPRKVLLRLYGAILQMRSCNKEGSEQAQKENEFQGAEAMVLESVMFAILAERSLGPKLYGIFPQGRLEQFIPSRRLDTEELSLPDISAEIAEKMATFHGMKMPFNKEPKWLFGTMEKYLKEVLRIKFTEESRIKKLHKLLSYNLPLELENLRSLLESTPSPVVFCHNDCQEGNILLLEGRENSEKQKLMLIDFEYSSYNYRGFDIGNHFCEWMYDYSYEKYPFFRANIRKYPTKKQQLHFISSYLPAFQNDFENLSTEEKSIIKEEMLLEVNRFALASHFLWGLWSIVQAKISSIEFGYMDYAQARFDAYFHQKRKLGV
# [7] = Inhibition of [methyl-14C]choline uptake in human HT-29 cells at 30 uM incubated for 10 mins followed by removal of medium containing compound and subsequent addition of [methyl-14C]choline measured after 5 mins relative to control; assay type: functional; conditions: HT-29, 10 min
# Procedure, shortened: as §1
# [8] = tested on: RS4-11; experiment: Antiproliferative activity against human RS4-11 cells assessed as inhibition of cell proliferation incubated for 72 hrs by MTT assay; assay type: functional
# Procedure, shortened: (§4)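 Cells seeded at 8 × 10³/well and held 18 h at 37 °C, 5% CO₂. Medium then replaced with compound at several concentrations for 72 h at 37 °C, followed by MTT viability read-out. GI50 is taken against cells given the maximum DMSO (0.25%), which is set as 100% viability. Dose-response curves come from at least three independent experiments run in triplicate and are reported as mean ± SE.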
# [9] = tested on: HT-29; experiment: Induction of mitochondrial membrane potential loss in human HT-29 cells measured for 48 hrs by JC1 staining based flow cytometry analysis; assay type: functional, cell-based; conditions: dose 2.5-5 µM
# Procedure, shortened: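 Cells were treated with compound, then stained with the fluorescent dye JC-1. Loss of mitochondrial membrane potential was monitored by flow cytometry.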
# [10] = tested on: HeLa; experiment: Induction of apoptosis in human HeLa cells at 2.5 to 5 uM by annexin V-FITC and PI staining based flowcytometry analysis; assay type: functional, cell-based; conditions: dose 2.5-5 µM, time 24-48 hrs, TDE = time-dependent effect
# Procedure, shortened: as §2
# [11] = molecular target: T1, Choline kinase alpha; experiment: Inhibition of human CKalpha1 assessed as reduction in 14C incorporation from [methyl-14C]choline to […] at 10 uM using [methyl-14C]choline as substrate preincubated for 5 mins in presence of ATP and MgCl2 followed by substrate addition and measured after 10 mins by liquid scintillation counting method relative to control; conditions: time 15.0 min
# Procedure, shortened: (§5)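 Purified human CKα1 (20 ng) in 100 mM Tris pH 8.5 with 10 mM MgCl₂ and 10 mM ATP, DMSO ≤0.1%, was preincubated 5 min at 37 °C. Reaction was started with 1 mM [methyl-¹⁴C]choline (4500 dpm/nmol), run 10 min at 37 °C and stopped in boiling water. Product was separated by silica TLC, scraped and scintillation-counted against DMSO controls. At least three experiments were run; IC50 was obtained from sigmoidal dose-response fits.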
# Target sequence in this assay (P35790 whole entry, looked up): as the sequence (P35790 whole entry) above
# [12] = tested on: HeLa; experiment: Induction of cell cycle arrest in human HeLa cells assessed as accumulation at S phase at 1 uM incubated for 24 hrs by PI staining based flowcytometry analysis (reference value: 32.30 %); assay type: functional
# [13] = tested on: HeLa; experiment: Induction of cell cycle arrest in human HeLa cells assessed as accumulation at G0/G1 phase at 1 uM incubated for 24 hrs by PI staining based flowcytometry analysis (reference value: 57 %); assay type: functional
# [14] = species: Homo sapiens; experiment: Selectivity index, ratio of Kd for human CKbeta to Kd for human CKalpha1
# [15] = tested on: HeLa; experiment: Induction of cell cycle arrest in human HeLa cells assessed as accumulation at G2/M phase at 1 uM incubated for 24 hrs by PI staining based flowcytometry analysis (reference value: 10.7 %); assay type: functional
# [16] = Inhibition of [methyl-14C]choline uptake in human HepG2 cells at 10 uM incubated for 10 mins followed by removal of medium containing compound and subsequent addition of [methyl-14C]choline measured after 5 mins relative to control; assay type: functional; conditions: HepG2, 10 min
# Procedure, shortened: as §1
# [17] = tested on: HT-29; experiment: Induction of cell cycle arrest in human HT-29 cells assessed as accumulation at G2/M phase at 2.5 uM incubated for 24 hrs by PI staining based flowcytometry analysis (reference value: 12.40 %); assay type: functional
# [18] = Inhibition of [methyl-14C]choline uptake in human HepG2 cells at 30 uM incubated for 10 mins followed by removal of medium containing compound and subsequent addition of [methyl-14C]choline measured after 5 mins relative to control; assay type: functional; conditions: HepG2, 10 min
# Procedure, shortened: as §1
# [19] = tested on: HT-29; experiment: Induction of cell cycle arrest in human HT-29 cells assessed as accumulation at G0/G1 phase at 1 uM incubated for 24 hrs by PI staining based flowcytometry analysis (reference value: 60.20 %); assay type: functional
# [20] = tested on: HeLa; experiment: Antiproliferative activity against human HeLa cells assessed as inhibition of cell proliferation incubated for 72 hrs by MTT assay; assay type: functional
# Procedure, shortened: as §4
# [21] = tested on: HT-29; experiment: Induction of cell cycle arrest in human HT-29 cells assessed as increase accumulation of G0/G1 phase incubated for 24 hrs by PI staining based flowcytometry analysis; conditions: dose 1-2.5 µM
# [22] = tested on: CCRF-CEM; experiment: Antiproliferative activity against human CCRF-CEM cells assessed as inhibition of cell proliferation incubated for 72 hrs by MTT assay; assay type: functional
# Procedure, shortened: as §4
# [23] = molecular target: T1, Choline kinase alpha; experiment: Inhibition of human CKalpha1 assessed as reduction in 14C incorporation from [methyl-14C]choline to […] using [methyl-14C]choline as substrate preincubated for 5 mins in presence of ATP and MgCl2 followed by substrate addition and measured after 10 mins by liquid scintillation counting method relative to control
# Procedure, shortened: as §5
# Target sequence in this assay (P35790 whole entry): as above
# [24] = tested on: HT-29; experiment: Induction of cell cycle arrest in human HT-29 cells assessed as accumulation at S phase at 2.5 uM incubated for 24 hrs by PI staining based flowcytometry analysis (reference value: 27.40 %); assay type: functional
# [25] = molecular target: T1, Choline kinase alpha; experiment: Inhibition of human CKalpha1 assessed as reduction in 14C incorporation from [methyl-14C]choline to […] at 30 uM using [methyl-14C]choline as substrate preincubated for 5 mins in presence of ATP and MgCl2 followed by substrate addition and measured after 10 mins by liquid scintillation counting method relative to control; conditions: time 15.0 min
# Procedure, shortened: as §5
# Target sequence in this assay (P35790 whole entry, looked up): as the sequence (P35790 whole entry) above
# [26] = tested on: HeLa; experiment: Induction of cell cycle arrest in human HeLa cells assessed as accumulation at G0/G1 phase at 2.5 uM incubated for 24 hrs by PI staining based flowcytometry analysis (reference value: 57 %); assay type: functional
# [27] = tested on: HT-29; experiment: Antiproliferative activity against human HT-29 cells assessed as inhibition of cell proliferation incubated for 72 hrs by MTT assay; assay type: functional
# Procedure, shortened: as §4
# [28] = molecular target: Choline/ethanolamine kinase (Homo sapiens, UniProt Q9Y259); experiment: Binding affinity to human CKbeta assessed as dissociation constant by spectroflurometry
# Procedure, shortened: as §3
# [29] = tested on: HT-29; experiment: Induction of cell cycle arrest in human HT-29 cells assessed as accumulation at G0/G1 phase at 2.5 uM incubated for 24 hrs by PI staining based flowcytometry analysis (reference value: 60.20 %); assay type: functional
# [30] = tested on: HT-29; experiment: Induction of apoptosis in human HT-29 cells at 2.5 to 5 uM by annexin V-FITC and PI staining based flowcytometry analysis; assay type: functional, cell-based; conditions: dose 2.5-5 µM, time 24-48 hrs, TDE = time-dependent effect
# Procedure, shortened: as §2
# [31] = tested on: HeLa; experiment: Induction of cell cycle arrest in human HeLa cells assessed as accumulation at G2/M phase at 2.5 uM incubated for 24 hrs by PI staining based flowcytometry analysis (reference value: 10.70 %); assay type: functional
# [32] = tested on: HT-29; experiment: Induction of cell cycle arrest in human HT-29 cells assessed as accumulation at G2/M phase at 1 uM incubated for 24 hrs by PI staining based flowcytometry analysis (reference value: 12.40 %); assay type: functional
# [33] = tested on: HT-29; experiment: Induction of apoptosis in human HT-29 cells measured for 48 hrs by annexin V-FITC and PI staining based flowcytometry analysis; assay type: functional, cell-based; conditions: dose 2.5-5 µM
# Procedure, shortened: as §2
# Chain of Choline/ethanolamine kinase (Q9Y259 whole entry): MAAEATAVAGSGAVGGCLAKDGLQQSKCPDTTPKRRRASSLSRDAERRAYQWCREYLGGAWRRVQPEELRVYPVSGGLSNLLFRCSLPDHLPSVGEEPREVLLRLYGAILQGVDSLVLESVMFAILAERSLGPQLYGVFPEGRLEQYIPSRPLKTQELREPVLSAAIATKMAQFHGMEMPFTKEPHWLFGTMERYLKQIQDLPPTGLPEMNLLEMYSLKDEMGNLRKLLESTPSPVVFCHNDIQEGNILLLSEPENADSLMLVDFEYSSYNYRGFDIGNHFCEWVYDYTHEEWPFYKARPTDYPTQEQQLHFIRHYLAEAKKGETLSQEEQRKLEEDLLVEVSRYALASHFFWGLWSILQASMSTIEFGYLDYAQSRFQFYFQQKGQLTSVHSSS
structure (smiles),measurement,setting,value
Clc1ccc2c(N3CCCCCC3)cc[n+](Cc3ccc(-c4ccccc4)cc3)c2c1.[Br-],Activity,[1],Dose-dependent effect
same,inhibition at 10 µM,[2],86.9%
same,Activity,[3],5.1%
same,Activity,[4],Dose-dependent effect
same,Activity,[5],27.31%
same,Kd,[6],370 nM
same,inhibition at 30 µM,[7],96.7%
same,GI50,[8],60 nM
same,Activity,[9],Dose-dependent effect
same,Activity,[10],Tde
same,inhibition,[11],74.4%
same,Activity,[12],25.23%
same,Activity,[13],67.47%
same,Ratio,[14],171
same,Activity,[15],7.31%
same,inhibition at 10 µM,[16],88.2%
same,Activity,[17],7.9%
same,inhibition at 30 µM,[18],95.5%
same,Activity,[19],88%
same,GI50,[20],360 nM
same,Activity,[21],Dose-dependent effect
same,GI50,[22],150 nM
same,IC50,[23],6740 nM
same,Activity,[24],5.8%
same,inhibition,[25],94.4%
same,Activity,[26],66.27%
same,GI50,[27],90 nM
same,Kd,[28],63000 nM
same,Activity,[29],86.3%
same,Activity,[30],Tde
same,Activity,[31],4.5%
same,Activity,[32],6.9%
same,Activity,[33],Dose-dependent effect
